# Laboratory results published in ChEMBL document CHEMBL1132979, “5-HT reuptake inhibitors with 5-HT(1B/1D) antagonistic activity: a new approach toward efficient antidepressants” (J Med Chem, 2000).
# Tests used:
# [1] = species: Rattus norvegicus; assay: [3H]5-HT reuptake inhibition in Rat brain synaptosomes.; format: functional
# [2] = molecular target: 5-hydroxytryptamine receptor 1B (Rattus norvegicus, UniProt P28564); assay: Binding affinity towards 5-hydroxytryptamine 1B receptor in rat frontal cortex using [125I]iodocyanopindolol as radio-ligand.; format: tissue-based
# Chain of 5-hydroxytryptamine receptor 1B (P28564 whole entry): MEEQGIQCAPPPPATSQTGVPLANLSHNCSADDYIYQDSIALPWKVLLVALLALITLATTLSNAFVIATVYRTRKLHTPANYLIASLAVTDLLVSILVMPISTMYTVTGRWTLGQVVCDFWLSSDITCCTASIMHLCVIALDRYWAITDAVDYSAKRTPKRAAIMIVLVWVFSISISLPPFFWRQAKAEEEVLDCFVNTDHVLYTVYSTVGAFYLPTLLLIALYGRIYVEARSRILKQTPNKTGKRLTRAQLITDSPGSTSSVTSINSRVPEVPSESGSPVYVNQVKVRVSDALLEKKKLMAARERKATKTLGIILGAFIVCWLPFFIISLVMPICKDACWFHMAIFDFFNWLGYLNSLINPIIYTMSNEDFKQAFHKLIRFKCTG
# [3] = molecular target: T1, 5-hydroxytryptamine receptor 1A (Rattus norvegicus, UniProt P19327); assay: Binding affinity towards 5-hydroxytryptamine 1A receptor in rat hippocampus using [3H]8-OH-DPAT as radio-ligand.
# T1 sequence (P19327 whole entry): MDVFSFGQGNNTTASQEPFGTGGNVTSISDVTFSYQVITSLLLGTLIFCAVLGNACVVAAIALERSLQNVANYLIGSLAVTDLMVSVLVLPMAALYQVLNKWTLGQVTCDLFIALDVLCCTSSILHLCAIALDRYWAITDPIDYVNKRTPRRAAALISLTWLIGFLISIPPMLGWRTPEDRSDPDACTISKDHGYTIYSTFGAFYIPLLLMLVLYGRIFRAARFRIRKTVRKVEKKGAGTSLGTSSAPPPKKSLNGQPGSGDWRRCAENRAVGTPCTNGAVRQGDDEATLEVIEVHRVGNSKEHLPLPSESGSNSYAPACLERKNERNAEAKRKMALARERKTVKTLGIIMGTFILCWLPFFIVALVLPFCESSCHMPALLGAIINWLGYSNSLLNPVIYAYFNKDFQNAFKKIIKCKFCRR
# [4] = species: Cavia porcellus; assay: Sumatriptan induced inhibition of potassium evoked [3H]5-HT release from guinea pig cortex slices; format: functional
# How it was run: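 Cortex slices from male Dunkin-Hartley guinea pigs were loaded with [3H]5-HT for 30 min, then given potassium stimulation. Sumatriptan 3 µM alone (control), or with test compound at 30 nM, 300 nM or 3 µM, was superfused before and during S2. Basal-subtracted S2/S1 ratio is expressed as % of the sumatriptan-only ratio. Mean (±SEM) of 3-4 determinations.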
# [5] = species: Oryctolagus cuniculus; assay: Inhibition of the contractile responses elicited by sumatriptan in rabbit saphenous vein (RSV); format: functional; settings: read-out: pA2 (converted)
# How it was run: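 Isolated rabbit saphenous vein segments held in organ baths. Each segment received two sumatriptan concentration-response curves, the second after 60 min incubation with antagonist or control vehicle. Apparent pA2 was calculated from a single antagonist concentration in at least 3 preparations.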
Structure (SMILES),IC50 [1] [nM],IC50 [2] [nM],IC50 [3] [nM],Release [4] [%],Kb [5] [nM]
COc1ccc(NC(=O)NCCc2c[nH]c3ccc(O)cc23)cc1N1CCN(C)CC1,314,467,57,–,–
NC(=O)c1ccc2[nH]cc(C3CCNCC3)c2c1,> 100,–,–,–,–
NCCN1CCC(c2c[nH]c3cc(F)ccc23)CC1,11,–,–,–,–
Fc1ccc2[nH]cc(CCCCN3CCNCC3)c2c1,0.15,–,–,–,–
COc1ccc(NC(=O)N2CCc3[nH]c4ccc(F)cc4c3C2)cc1N1CCN(C)CC1,469,567,> 800,–,–
COc1ccc(NC(=O)N2CCN(CCCCc3c[nH]c4ccc(F)cc34)CC2)cc1N1CCN(C)CC1,0.7,77,50,120,20
COc1ccc(NC(=O)N2CCC(c3c[nH]c4ccccc34)CC2)cc1N1CCN(C)CC1,200,50,400,127,20
CN1CCC2(CC1)COc1ccc(NC(=O)NCCN3CCC(c4c[nH]c5cc(F)ccc45)CC3)cc12,2.2,300,700,–,–
Cc1nc(-c2ccc(-c3ccc(C(=O)Nc4ccc5c(c4)C4(CCN(C)CC4)CO5)cc3)c(C)c2)no1,> 1000,2.1,–,134,–
Fc1ccc2[nH]c3c(c2c1)CNCC3,> 100,–,–,–,–
COc1ccc(NC(=O)N2CCC(c3c[nH]c4cccc(F)c34)CC2)cc1N1CCN(C)CC1,65,50,300,145,2
COc1ccc(NC(=O)NCCN2CCC(c3c[nH]c4cc(F)ccc34)CC2)cc1N1CCN(C)CC1,1.9,223,160,–,–
c1ccc2c(C3CCNCC3)c[nH]c2c1,60,–,–,–,–
COc1ccc(NC(=O)NCCc2c[nH]c3ccc(F)cc23)cc1N1CCN(C)CC1,387,63,27,134,20
COc1ccc(NC(=O)N2CCC(c3c[nH]c4ccc(F)cc34)CC2)cc1N1CCN(C)CC1,21,85,367,151,15.8
COc1ccc(N)cc1N1CCN(C)CC1,> 1000,–,–,–,–
COc1ccc(NC(=O)N2CCC(c3c[nH]c4ccc(C(N)=O)cc34)CC2)cc1N1CCN(C)CC1,472,113,17,217,15.8

Structure (SMILES),IC50 [1] [nM],IC50 [2] [nM],IC50 [3] [nM],Release [4] [%],Kb [5] [nM]
CN1CCC2(CC1)COc1ccc(N)cc12,> 1000,–,–,–,–
NCCc1c[nH]c2ccc(F)cc12,130,–,–,–,–
Fc1ccc2[nH]cc(C3CCNCC3)c2c1,55,–,–,–,–
Fc1ccc2[nH]cc(C3CCNC3)c2c1 (stereo not drawn),45,–,–,–,–
CN1CCC2(CC1)COc1ccc(NC(=O)N3CCC(c4c[nH]c5ccc(F)cc45)CC3)cc12,0.2,23,> 200,125,50.1
COc1ccc(N)cc1OCCN(C)C,> 1000,–,–,–,–
Fc1cccc2[nH]cc(C3CCNCC3)c12,60,–,–,–,–
COc1ccc(NC(=O)N2CCC(c3c[nH]c4cc(F)ccc34)CC2)cc1N1CCN(C)CC1,49,80,667,169,25.1
COc1ccc(NC(=O)NCCN2CCC(c3c[nH]c4cc(F)ccc34)CC2)cc1OCCN(C)C,1.2,133,233,–,–
COc1ccc(NC(=O)N2CCC(c3c[nH]c4ccc(F)cc34)C2)cc1N1CCN(C)CC1 (stereo not drawn),106,233,100,–,–
COc1ccc(NC(=O)N2CCC(CCc3c[nH]c4ccccc34)CC2)cc1N1CCN(C)CC1,10,120,> 300,121,20
Fc1ccc2c(C3CCNCC3)c[nH]c2c1,20,–,–,–,–
COc1ccc(NC(=O)N2CCC(c3c[nH]c4ccc(F)cc34)CC2)cc1OCCN(C)C,4,633,> 500,–,–
N#Cc1ccc2[nH]cc(C3CCNCC3)c2c1,58,–,–,–,–
COc1ccc(NC(=O)N2CCC(c3c[nH]c4ccc(C#N)cc34)CC2)cc1N1CCN(C)CC1,1.9,267,233,167,10
COc1ccc(NC(=O)c2ccc(-c3ccc(-c4noc(C)n4)cc3C)cc2)cc1N1CCN(C)CC1 [GR-127935],1000,–,360,114,0.398
c1ccc2c(CCC3CCNCC3)c[nH]c2c1 [INDALPINE],1,–,–,–,–
